Data as given in ChEMBL document CHEMBL1128414, “Steroidal affinity labels of the estrogen receptor. 2. 17 alpha-[(Haloacetamido)alkyl]estradiols” (J Med Chem, 1995).
Calls of active or inactive are those of the source. The calls are words filed in the database; no cut-off is given here.

Legend:
Estrogen receptor = Estrogen receptor (Ovis aries, UniProt P49885+Q9TU15); assay: (§1) Irreversible inhibition of [3H]estradiol binding to lamb uterine estrogen receptor; assay type: protein assay
Procedure, shortened: (§2)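 Lamb uterine cytosol (4 mg protein/mL, immature lamb uteri, 20 mM Tris-HCl) adjusted to pH 8.5 with NaOH, preincubated 4 h at 0 °C with 10 nM–10 µM compound or no steroid. Charcoal treatment for 30 min at 0 °C, then centrifugation. […] Specific binding is expressed as % of unexposed cytosol. IC50 is the concentration giving 50% irreversible inhibition; duplicates in two experiments.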

[1] = biological target: T1, Estrogen receptor (Ovis aries) (UniProt P49885+Q9TU15); assay: In vitro agonist/antagonist activity in estrogen regulated transcriptional activation assay; assay type: functional; conditions: filed as partial agonist
[2] = biological target: T1, Estrogen receptor (Ovis aries); assay: as §1; assay type: protein assay; procedure, shortened: as §2
[3] = biological target: T1, Estrogen receptor (Ovis aries); assay: Relative efficiency(RE) in irreversible inhibition of lamb uterine estrogen receptor relative to iodoacetamide 23
[4] = biological target: T1, Estrogen receptor (Ovis aries)
[5] = biological target: T1, Estrogen receptor (Ovis aries); assay: In vitro agonist activity in estrogen regulated transcriptional activation assay; assay type: functional; conditions: filed as agonist
[6] = biological target: T1, Estrogen receptor (Ovis aries); assay: In vitro antagonist activity in estrogen regulated transcriptional activation assay; assay type: functional; conditions: filed as antagonist

Compound | IC50 (Estrogen receptor) | Hormonal activity [1] | Covalent binding [2] | RE [3] | RAC app [4] | Hormonal activity [5] | Hormonal activity [6]
C[C@]12CC[C@@H]3c4ccc(O)cc4CC[C@H]3[C@@H]1CC[C@@]2(O)CCNC(=O)CBr | 1600 nM | Partial agonist | Active | 0.011 | 0.017 |  | 
CC(=O)NCCC[C@]1(O)CC[C@H]2[C@@H]3CCc4cc(O)ccc4[C@H]3CC[C@@]21C |  | Partial agonist | inactive |  | 0.0084 |  | 
C[C@]12CC[C@@H]3c4ccc(O)cc4CC[C@H]3[C@@H]1CC[C@@]2(O)CCOS(C)(=O)=O |  |  | inactive |  | 0.15 | Agonist | 
C[C@]12CC[C@@H]3c4ccc(O)cc4CC[C@H]3[C@@H]1CC[C@@]2(O)CCCNC(=O)CI | 18 nM | Partial agonist | Active | 1 | 0.0084 |  | 
C[C@]12CC[C@@H]3c4ccc(O)cc4CC[C@H]3[C@@H]1CC[C@@]2(O)CCCNC(=O)CBr | 53 nM | Partial agonist | Active | 0.34 | 0.019 |  | 
C[C@]12CC[C@@H]3c4ccc(O)cc4CCC3[C@@H]1CC[C@@]2(O)CNC(=O)CBr (single isomer, unassigned) | 9700 nM |  | Active | 0.0019 | 0.0076 |  | Antagonist
